Tb hexokinase: T. brucei hexokinase 1 inhibition; recombinant TbHK1, G6PDH-coupled NADH A340; inhibition, % at 10 µM; hit rate 0.11% among 220,000;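 active = inhibition of 50% or more in the single-dose primary screen; inactive = inhibition below 50%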
G6PDH counter: inhibits Leuconostoc G6PDH, flagging false hits in G6PDH-based assays; Purified L. mesenteroides G6PDH, diaphorase/resazurin coupled fluorescence, 45 min; inhibition, % at 5 µM; hit rate 0.12% among 200,000; in the data active = inhibition above about 50%
Diaph inh CS: diaphorase inhibition or chemical oxidation counter-screen; diaphorase resazurin-to-resorufin fluorescence, NADH, 16 min; bacterial (C. kluyveri) enzyme, not human; inhibition, % at 20 µM; hit rate 0.69% among 190,000; AID 1217;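 active = primary screen inhibition at 20 µM above a set limit, cut at about 50% in these data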;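 also: plate controls were DMSO with full reaction for no effect and wells lacking NADH for full effect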
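controls = No-NADH positive control and DMSO neutral control | system = Clostridium kluyveri diaphorase enzyme | timing = reaction incubation of 16 min at room temperature | signal = resorufin fluorescence 544/590 nm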
HKDC1 inh: blocks human hexokinase HKDC1 activity; inhibition, % at 20 µM; recombinant HKDC1, G6PDH/diaphorase resazurin coupled fluorescence; AID 493160; Q2TB90; hit rate 0.16% among 340,000;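 active = inhibition above about 35% when tested at 20 µM, limit read from the data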;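 also: plate controls were DMSO wells with enzyme for no effect and DMSO wells lacking enzyme for full effect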
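test system = in-house recombinant HK5 (HKDC1) enzyme | amount = HKDC1 at 5 µg/mL | control set = DMSO-enzyme wells negative, buffer-substituted wells positive | compound = one dose of 20 µM, 1% DMSO | schedule = reaction time 90 min, room temperature, protected from light | technique = resorufin fluorescence at 613 nm | reagent = glucose with 1 mM ATP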
PfG6PD inh: PfG6PD (Plasmodium falciparum) enzyme inhibition; PfGluPho enzyme, NADPH resazurin-diaphorase fluorescence; hit rate 0.78% among 350,000; AID 504690; inhibition, % at 20 µM;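 active = inhibition reaching at least a set limit at 20 µM in the primary screen, cut at about 59% in these data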;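 also: 0% = DMSO wells with substrate and 100% = DMSO wells lacking glucose-6-phosphate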
HKDC1 act conf: confirmation of human HKDC1 activators | shares compounds with HKDC1 inh | recombinant HKDC1, G6PDH/diaphorase resazurin fluorescence; stronger effect = lower value | inhibition, % at 20 µM | hit rate 14% among 740 | AID 504708;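 active = inhibition at or below a set negative limit, negative inhibition meaning the enzyme was activated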
PfGluPho conf: confirmation of Plasmodium falciparum G6PD inhibitors; shares compounds with PfG6PD inh; hit rate 34% among 2,400; recombinant PfGluPho, NADPH-diaphorase-resazurin fluorescence; inhibition, % at 20 µM;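 active = inhibition of at least 50% at 20 µM in any single replicate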;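 also: 0% = DMSO with substrate and 100% = DMSO lacking glucose-6-phosphate substrate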
Diaph ctr 10uM: diaphorase inhibition or oxidation at 10 uM NADPH; shares compounds with PfG6PD inh; diaphorase-coupled resazurin reduction, fluorescence, NADPH 10 uM; inhibition, % at 20 µM; hit rate 39% among 820;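 active = average inhibition reaching 50% or more with the compound at 20 µM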;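 also: resorufin red fluorescence formed as diaphorase reduces resazurin using NADPH; 0% = DMSO with enzyme and 100% = DMSO without enzyme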
Diaph ctr 30uM: counter-screen for P. falciparum G6PD inhibitors: diaphorase inhibitors, oxidizers. inhibition, % at 20 µM. AID 504863. Diaphorase/resazurin coupled assay, resorufin fluorescence, 30 uM NADPH. hit rate 29% among 820. shares compounds with PfG6PD inh;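 active = inhibition averaging 50% or more, tested at 20 µM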;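 also: 0% = DMSO with enzyme and 100% = DMSO wells lacking diaphorase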
An asterisk follows results filed as active; nt = no result given. A selection: hits, their analogues and other compounds. The true share with any hit is near 1.2%.

SMILES	Tb hexokinase	G6PDH counter	Diaph inh CS	HKDC1 inh	PfG6PD inh	HKDC1 act conf	PfGluPho conf	others
O=C(Cc1ccccc1)NCC(=O)OCc1cccc([N+](=O)[O-])c1	nt	nt	nt	-2.9	15.6	nt	nt
COc1ccc(-c2csc(NC(=O)CSCc3c(C)noc3C)n2)cc1OC	nt	nt	nt	34.8	-9.5	-32.6	nt
CCOC(=O)/C(=C\c1cccnc1)C(=O)c1cc(C(C)=O)c(Nc2ccccc2)s1	-34.0	1.4	34.1	42.5*	65.6*	16.0	20.2
O=C(NCc1ccncc1)C(=O)N/N=C/c1ccc(OCc2ccccc2)cc1	-0.8	-2.8	5.8	-58.4	-29.6	-16.5	nt
COCCn1c(/C=C/c2ccccc2)nc2ccccc21	-35.0	-8.3	10.0	-0.2	43.6	nt	nt
Cc1ccc(S(=O)(=O)N(C(=O)c2ccncc2)c2ccc(OC(=O)c3ccncc3)c3ccccc23)cc1	-2.4	-14.9	32.8	31.6	73.9*	15.6	56.0*	Diaph ctr 10uM=15.9;Diaph ctr 30uM=-10.0
CCOC(=O)c1c(C)[nH]c(C2=NNC(=Nc3ccc(OCC)cc3)SC2)c1C	-17.9	8.0	15.4	-136.6	20.5	-122.3*	nt
Clc1ccccc1-c1nn2c(COc3ccccc3)nnc2s1	5.3	0.4	9.6	2.6	-13.5	nt	nt
Cc1nc2scc(C)n2c(=O)c1S(=O)(=O)Nc1ccc(N2CCOCC2)cc1	nt	nt	nt	-3.3	-12.0	nt	nt
COc1c2ccoc2cc2oc(C)cc(=O)c12	nt	nt	nt	-3.0	11.5	nt	nt
Cc1cc(O)c(-c2cc(O)c(C)cc2O)cc1O	8.2	nt	nt	44.7*	111.5*	23.7	109.7*	Diaph ctr 10uM=72.6*;Diaph ctr 30uM=22.3
COc1ccc([C@@H]2C[C@H](c3ccccc3)Oc3cc(OC)c(OC)c(OC)c32)cc1	-17.0	nt	nt	36.7*	17.7	-0.5	nt
C=CC(=O)N1C/C(=C/c2ccc(F)cc2)C(=O)/C(=C\c2ccc(F)cc2)C1	nt	nt	nt	36.0*	61.9*	3.7	13.6
Cc1ccc(C)c2sc(NC(=O)c3ccc(N4CCCCC4)c([N+](=O)[O-])c3)nc12	-33.0	2.0	7.1	-6.9	18.8	nt	nt
Cc1cccc(OCC(=O)NCC(C)(C)N2CCOCC2)c1	nt	nt	nt	1.8	-8.5	nt	nt
C[C@H]1CN([C@@H](C)CO)S(=O)(=O)c2ccc(/C=C/c3ccccc3)cc2O[C@H]1CN(C)C(=O)NC1CCCCC1	nt	nt	nt	nt	30.5	nt	nt
COC1=C(OC)C(=O)C(Sc2ccc3ccccc3c2)=CC1=O	nt	nt	nt	71.2*	127.7*	71.3	106.5*	Diaph ctr 10uM=82.2*;Diaph ctr 30uM=38.1
Cc1cc(C)n2nc(C(=O)Nc3ccc(S(=O)(=O)N(C)C)cc3)nc2n1	1.3	nt	nt	-5.2	10.3	nt	nt
O=C(Nc1ccc2nc(-c3ccco3)c(-c3ccco3)nc2c1)NC1CC1	-0.6	22.2	79.7*	50.2*	81.5*	-1.4	31.6
Cc1ccc(SSc2cc(C)ccc2N)c(N)c1	nt	nt	nt	-44.3	63.6*	-20.9	42.5
COc1ccc(/C=N/NC(=O)c2nn(-c3ccc(C)c(C)c3)c(=O)c3ccccc23)cc1	-14.8	-39.9	22.0	-1.2	0.7	nt	nt
COc1cc([N+](=O)[O-])c2ncsc2c1	-9.1	0.9	-5.3	12.3	-1.9	nt	nt
S=c1[nH]ncn1/N=C/c1ccc(Br)cc1	-9.1	-0.1	41.8	9.6	20.9	nt	nt
COc1ccc(C(=O)NC(=S)NCc2cccnc2)cc1Cl	nt	nt	nt	-3.0	11.2	nt	nt
O=C1CC(=O)N(CCNc2ncc(C(F)(F)F)cc2Cl)C(=O)N1	6.4	-1.4	14.8	-2.6	-22.3	nt	nt
COc1cccc(C(=O)N2CCN(c3ccc(N4CCOCC4)nn3)CC2)c1	nt	nt	nt	-3.3	-12.8	nt	nt
COc1ccccc1Nc1nnc(SCc2nnc(-c3cc(OC)c(OC)c(OC)c3)o2)s1	-11.7	-5.4	50.2*	34.6	31.7	33.4	nt
COc1ccc(NC(=O)c2cc3ccccc3cc2O)cc1	nt	nt	nt	38.3*	70.2*	-12.8	27.6
CCOC(=O)C1CCCN(C(=O)CCCn2c(=O)c3cccn3c3cccnc32)C1 (stereo not drawn)	nt	nt	nt	-6.0	-4.1	nt	nt

Screening results deposited in PubChem by several laboratories.
